Assays:
NCI-H322M = experiment: Cytotoxicity against human NCI-H322M cells assessed as cell growth at 100 nM after 48 hrs by sulforhodamine B assay; type: functional; conditions: read-out: Activity
SK-OV-3 [1] = experiment: Cytotoxicity against human SKOV3 cells assessed as cell growth at 10 uM after 48 hrs by sulforhodamine B assay; type: functional; conditions: SK-OV-3, 48 h, read-out: Activity
ACHN [2] = experiment: Cytotoxicity against human ACHN cells assessed as cell growth at 0.01 uM after 48 hrs by sulforhodamine B assay; type: functional; conditions: read-out: Activity
How it was run: (§1)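 Cells grown in RPMI 1640 with 5% FBS and 2 mM L-glutamine, seeded at 5,000–40,000 cells/well by doubling time. Time-zero plates TCA-fixed after 24 h. Five concentrations (10-fold or half-log dilutions from DMSO stock) added; 48 h at 37 °C, 5% CO2. Cold TCA fixation (final 10%, 60 min, 4 °C), 0.4% SRB stain, dye solubilized in 10 mM trizma base, A515.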

SNB-75 [3] = experiment: Cytotoxicity against human SNB75 cells assessed as cell growth at 1 uM after 48 hrs by sulforhodamine B assay; type: functional; conditions: SNB-75, 48 h, read-out: Activity
UACC-62 = experiment: Cytotoxicity against human UACC62 cells assessed as cell growth at 1 uM after 48 hrs by sulforhodamine B assay; type: functional; conditions: UACC-62, 48 h, read-out: Activity
U-251 [4] = experiment: Growth inhibition of human U251 cells after 48 hrs by sulforhodamine B assay; type: functional, cell-based; conditions: for CC50: read-out: LC50 (the source's name)
How it was run: (§2)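 Cells grown in RPMI 1640 with 5% FBS and 2 mM L-glutamine, seeded at 5,000–40,000 cells/well according to doubling time. After 24 h, time-zero plates are TCA-fixed. Five concentrations (10-fold or ½log dilutions, DMSO stocks) are applied for 48 h at 37 °C, 5% CO₂. Cells are TCA-fixed, SRB-stained and read at 515 nm. IC₅₀ is taken from [(Ti−Tz)/(C−Tz)]×100 = 50.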

KM12 = experiment: Cytotoxicity against human KM12 cells assessed as cell growth at 10 uM after 48 hrs by sulforhodamine B assay; type: functional; conditions: KM12, 48 h, read-out: Activity
NCI-H23 = experiment: Cytotoxicity against human NCI-H23 cells assessed as cell growth at 1 uM after 48 hrs by sulforhodamine B assay; type: functional; conditions: NCI-H23, 48 h, read-out: Activity
SW-620 [5] = experiment: Cytotoxicity against human SW620 cells assessed as cell growth at 100 nM after 48 hrs by sulforhodamine B assay; type: functional; conditions: SW-620, 48 h, read-out: Activity
SF-539 = experiment: Cytotoxicity against human SF539 cells assessed as cell growth at 0.001 uM after 48 hrs by sulforhodamine B assay; type: functional; conditions: SF-539, 48 h, read-out: Activity
OVCAR-5 = experiment: Growth inhibition of human OVCAR5 cells after 48 hrs by sulforhodamine B assay; type: functional, cell-based; conditions: OVCAR-5, 48 h; for CC50: read-out: LC50 (the source's name); how it was run: as §2
OVCAR-3 = experiment: Cytotoxicity against human OVCAR-3 cells assessed as cell growth at 1 uM after 48 hrs by sulforhodamine B assay; type: functional; conditions: OVCAR-3, 48 h, read-out: Activity
SW-620 [6] = experiment: Cytotoxicity against human SW620 cells assessed as cell growth at 10 uM after 48 hrs by sulforhodamine B assay; type: functional; conditions: SW-620, 48 h, read-out: Activity
LOX IMVI = experiment: Cytotoxicity against human LOXIMVI cells assessed as cell growth at 10 uM after 48 hrs by sulforhodamine B assay; type: functional; conditions: read-out: Activity
DU-145 = experiment: Cytotoxicity against human DU145 cells assessed as cell growth at 0.01 uM after 48 hrs by sulforhodamine B assay; type: functional; conditions: DU-145, 48 h, read-out: Activity
UACC-257 [7] = experiment: Cytotoxicity against human UACC257 cells assessed as cell growth at 10 uM after 48 hrs by sulforhodamine B assay; type: functional; conditions: UACC-257, 48 h, read-out: Activity
MDA-MB-435 = experiment: Cytotoxicity against human MDA-MB-435 cells assessed as cell growth at 0.001 uM after 48 hrs by sulforhodamine B assay; type: functional; conditions: MDA-MB-435, 48 h, read-out: Activity
HT-29 = experiment: Cytotoxicity against human HT-29 cells assessed as cell growth at 0.001 uM after 48 hrs by sulforhodamine B assay; type: functional; conditions: HT-29, 48 h, read-out: Activity
NCI-H460 = experiment: Cytotoxicity against human NCI-H460 cells assessed as cell growth at 1 uM after 48 hrs by sulforhodamine B assay; type: functional; conditions: NCI-H460, 48 h, read-out: Activity
ACHN [8] = experiment: Cytotoxicity against human ACHN cells assessed as cell growth at 10 uM after 48 hrs by sulforhodamine B assay; type: functional; conditions: read-out: Activity; how it was run: as §1
A498 = experiment: Cytotoxicity against human A498 cells assessed as cell growth at 100 nM after 48 hrs by sulforhodamine B assay; type: functional; conditions: A498, 48 h, read-out: Activity; how it was run: as §1
SNB-75 [9] = experiment: Cytotoxicity against human SNB75 cells assessed as cell growth at 10 uM after 48 hrs by sulforhodamine B assay; type: functional; conditions: SNB-75, 48 h, read-out: Activity
UACC-257 [10] = experiment: Growth inhibition of human UACC257 cells after 48 hrs by sulforhodamine B assay; type: functional, cell-based; conditions: UACC-257, 48 h; for CC50: read-out: LC50 (the source's name); how it was run: as §2
U-251 [11] = experiment: Cytotoxicity against human U251 cells assessed as cell growth at 10 uM after 48 hrs by sulforhodamine B assay; type: functional; conditions: U-251, 48 h, read-out: Activity
BT-549 = experiment: Cytotoxicity against human BT549 cells assessed as cell growth at 0.001 uM after 48 hrs by sulforhodamine B assay; type: functional; conditions: BT-549, 48 h, read-out: Activity; how it was run: as §1
SW-620 [12] = experiment: Growth inhibition of human SW620 cells after 48 hrs by sulforhodamine B assay; type: functional, cell-based; conditions: SW-620, 48 h; for CC50: read-out: LC50 (the source's name); how it was run: as §2
NCI-H522 = experiment: Cytotoxicity against human NCI-H522 cells assessed as cell growth at 0.001 uM after 48 hrs by sulforhodamine B assay; type: functional; conditions: NCI-H522, 48 h, read-out: Activity
SK-OV-3 [13] = experiment: Cytotoxicity against human SKOV3 cells assessed as cell growth at 1 uM after 48 hrs by sulforhodamine B assay; type: functional; conditions: SK-OV-3, 48 h, read-out: Activity
COLO 205 = experiment: Cytotoxicity against human COLO205 cells assessed as cell growth at 10 uM after 48 hrs by sulforhodamine B assay; type: functional; conditions: COLO 205, 48 h, read-out: Activity; how it was run: as §1
HCT-15 = experiment: Cytotoxicity against human HCT15 cells assessed as cell growth at 100 nM after 48 hrs by sulforhodamine B assay; type: functional; conditions: HCT-15, 48 h, read-out: Activity
[14] = Growth inhibition of human Hs 578T cells after 48 hrs by sulforhodamine B assay; type: functional, cell-based; conditions: for CC50: read-out: LC50 (the source's name); how it was run: as §2
NCI/ADR-RES = experiment: Cytotoxicity against human NCI/ADR-RES cells assessed as cell growth at 1 uM after 48 hrs by sulforhodamine B assay; type: functional; conditions: read-out: Activity

## CC(=O)Nc1cccc(-c2ccc(-c3ccnc(NC(=O)Nc4cc(C(F)(F)F)cc(C(F)(F)F)c4)n3)cn2)c1.Cl
NCI-H322M
  growth at 0.1 µM: 69%
SK-OV-3 [1]
  growth at 10 µM: -63%
ACHN [2]
  growth at 0.01 µM: 90%
SNB-75 [3]
  growth at 1 µM: 54%
UACC-62
  growth at 1 µM: 12%
U-251 [4]; Homo sapiens, U-251, 48 h
  GI50: 2 µM
  IC50: 2 µM
  TGI: 5.32 µM
  CC50: 18.9 µM
KM12
  growth at 10 µM: 100%
NCI-H23
  growth at 1 µM: -16%
SW-620 [5]
  growth at 0.1 µM: 97%
SF-539
  growth at 0.001 µM: 97%
OVCAR-5
  GI50: 11.8 µM
  IC50: 11.8 µM
  TGI: 24.5 µM
  CC50: 50.8 µM
OVCAR-3
  growth at 1 µM: -52%
SW-620 [6]
  growth at 10 µM: 41%
LOX IMVI
  growth at 10 µM: 4%
DU-145
  growth at 0.01 µM: 95%
UACC-257 [7]
  growth at 10 µM: -89%
MDA-MB-435
  growth at 0.001 µM: 97%
HT-29
  growth at 0.001 µM: 106%
NCI-H460
  growth at 1 µM: -14%
ACHN [8]
  growth at 10 µM: -84%
A498
  growth at 0.1 µM: 64%
SNB-75 [9]
  growth at 10 µM: -57%
UACC-257 [10]
  GI50: 1.69 µM
  IC50: 1.69 µM
  TGI: 4.32 µM
  CC50: 13.2 µM
U-251 [11]
  growth at 10 µM: -96%
BT-549
  growth at 0.001 µM: 100%
SW-620 [12]
  GI50: 2.3 µM
  IC50: 2.3 µM
  TGI: 5.59 µM
  CC50: > 100 µM
NCI-H522
  growth at 0.001 µM: 86%
SK-OV-3 [13]
  growth at 1 µM: 65%
COLO 205
  growth at 10 µM: 3%
HCT-15
  growth at 0.1 µM: 90%
[14]
  GI50: 7.52 µM
  IC50: 7.52 µM
  TGI: > 100 µM
  CC50: > 100 µM
NCI/ADR-RES
  growth at 1 µM: 17%

## CC(=O)c1ccccc1-c1ccc(-c2ccnc(NC(=O)Nc3cc(N4CCOCC4)cc(C(F)(F)F)c3)n2)cn1
NCI-H322M
  growth at 0.1 µM: 99%
SK-OV-3 [1]
  growth at 10 µM: 41%
ACHN [2]
  growth at 0.01 µM: 99%
SNB-75 [3]
  growth at 1 µM: 36%
UACC-62
  growth at 1 µM: 73%
U-251 [4]
  TGI: > 100 µM
U-251 [4]; Homo sapiens, U-251, 48 h
  GI50: 5.36 µM
  IC50: 34.9 µM
  CC50: > 100 µM
KM12
  growth at 10 µM: 82%
NCI-H23
  growth at 1 µM: 52%
SW-620 [5]
  growth at 0.1 µM: 93%
SF-539
  growth at 0.001 µM: 97%
OVCAR-5
  GI50: > 100 µM
  IC50: > 100 µM
  TGI: > 100 µM
  CC50: > 100 µM
OVCAR-3
  growth at 1 µM: 70%
SW-620 [6]
  growth at 10 µM: 102%
LOX IMVI
  growth at 10 µM: 93%
DU-145
  growth at 0.01 µM: 97%
UACC-257 [7]
  growth at 10 µM: 92%
MDA-MB-435
  growth at 0.001 µM: 98%
HT-29
  growth at 0.001 µM: 103%
NCI-H460
  growth at 1 µM: 61%
ACHN [8]
  growth at 10 µM: 15%
A498
  growth at 0.1 µM: 72%
SNB-75 [9]
  growth at 10 µM: -45%
UACC-257 [10]
  GI50: 15.9 µM
  IC50: > 100 µM
  TGI: > 100 µM
  CC50: > 100 µM
U-251 [11]
  growth at 10 µM: 39%
BT-549
  growth at 0.001 µM: 101%
SW-620 [12]
  GI50: > 100 µM
  IC50: > 100 µM
  TGI: > 100 µM
  CC50: > 100 µM
NCI-H522
  growth at 0.001 µM: 91%
SK-OV-3 [13]
  growth at 1 µM: 48%
COLO 205
  growth at 10 µM: 115%
HCT-15
  growth at 0.1 µM: 92%
[14]
  GI50: > 100 µM
  IC50: 2.87 µM
  TGI: > 100 µM
  CC50: > 100 µM
NCI/ADR-RES
  growth at 1 µM: 50%

Source: ChEMBL document CHEMBL1165943, “Design and synthesis of new anticancer pyrimidines with multiple-kinase inhibitory effect” (Bioorg Med Chem, 2010)
